Compound activity from PubChem.
PLCg1 inh: PLC-gamma1 (human) inhibition, primary screen. hit rate 0.84% among 370,000. P19174. inhibition, % at 12.2 µM. purified PLC-gamma1, fluorogenic substrate, fluorescence
Target sequence (P19174 whole entry, looked up): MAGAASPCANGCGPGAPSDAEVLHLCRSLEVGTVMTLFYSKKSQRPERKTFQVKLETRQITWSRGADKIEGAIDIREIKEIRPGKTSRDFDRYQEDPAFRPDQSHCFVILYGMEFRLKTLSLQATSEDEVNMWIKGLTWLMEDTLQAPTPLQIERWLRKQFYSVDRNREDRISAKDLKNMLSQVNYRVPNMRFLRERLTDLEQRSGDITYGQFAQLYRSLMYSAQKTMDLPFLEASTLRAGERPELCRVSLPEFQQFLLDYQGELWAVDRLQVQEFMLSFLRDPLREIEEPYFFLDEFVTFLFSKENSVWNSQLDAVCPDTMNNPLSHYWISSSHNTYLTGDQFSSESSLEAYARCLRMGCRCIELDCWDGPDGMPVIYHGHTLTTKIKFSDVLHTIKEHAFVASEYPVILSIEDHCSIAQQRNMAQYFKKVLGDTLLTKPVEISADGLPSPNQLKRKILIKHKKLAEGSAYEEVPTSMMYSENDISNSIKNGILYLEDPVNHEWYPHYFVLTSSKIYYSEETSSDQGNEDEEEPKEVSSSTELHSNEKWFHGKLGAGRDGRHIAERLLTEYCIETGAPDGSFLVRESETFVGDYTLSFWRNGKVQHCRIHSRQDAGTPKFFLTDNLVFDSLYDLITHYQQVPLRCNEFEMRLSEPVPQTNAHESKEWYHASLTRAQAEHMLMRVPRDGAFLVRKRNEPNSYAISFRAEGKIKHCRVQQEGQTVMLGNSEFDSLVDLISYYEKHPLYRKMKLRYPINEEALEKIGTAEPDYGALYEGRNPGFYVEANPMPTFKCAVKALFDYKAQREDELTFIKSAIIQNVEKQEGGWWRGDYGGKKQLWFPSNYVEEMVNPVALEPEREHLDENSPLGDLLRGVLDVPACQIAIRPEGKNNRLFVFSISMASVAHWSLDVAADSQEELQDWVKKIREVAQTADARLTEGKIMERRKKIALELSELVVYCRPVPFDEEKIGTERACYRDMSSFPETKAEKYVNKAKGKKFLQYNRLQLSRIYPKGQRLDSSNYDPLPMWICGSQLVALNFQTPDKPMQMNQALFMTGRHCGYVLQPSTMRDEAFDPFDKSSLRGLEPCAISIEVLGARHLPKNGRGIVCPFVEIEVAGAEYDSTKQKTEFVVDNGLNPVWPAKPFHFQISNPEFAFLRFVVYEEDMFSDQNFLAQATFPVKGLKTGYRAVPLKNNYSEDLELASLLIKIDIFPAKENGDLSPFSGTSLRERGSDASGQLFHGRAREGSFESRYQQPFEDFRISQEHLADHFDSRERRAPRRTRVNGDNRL
IMP-1 inh: inhibitors of Pseudomonas aeruginosa IMP-1 metallo-beta-lactamase | purified IMP-1, nitrocefin hydrolysis, epi-absorbance fluorescence | hit rate 0.45% among 290,000 | inhibition, % at 5.6 µM;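 active means inhibition above the mean plus 3 SD of all compounds in the same screening run, cut at about 4.5% in these data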
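System: Purified IMP-1 | Read-out basis: Percent enzyme inhibition | Controls: IMP-1 with DMSO as 0%, enzyme-free DMSO as 100% | Replicates: One well per compound | Doses: 5.6 µM nominal single concentration | Detection: Epi-absorbance fluorescence, 480 nm excitation, 530 nm emission | Incubation: 25 °C, 15 min preincubation, 25 min reaction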
VIM-2 inhibitor: blocks Pseudomonas aeruginosa VIM-2 metallo-beta-lactamase; purified VIM-2, nitrocefin hydrolysis, epi-absorbance fluorescence; inhibition, % at 5.6 µM; hit rate 0.89% among 290,000; AID 1527;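 active means inhibition above the mean of all tested compounds plus 3 SD, cutoff set per screening run, cut at about 7.5% in these data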;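 further: red hydrolysis product quenches plate fluorescence so inhibitors raise well fluorescence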
PLCb3 inh: blocks human PLC-beta3 enzyme activity | Q01970 | Purified PLC-beta3, fluorogenic substrate, fluorescence | inhibition, % at 12.2 µM | hit rate 0.18% among 370,000 | AID 720704; in the data active means inhibition above about 11%
PvdQ acylase: blocks Pseudomonas aeruginosa PvdQ acylase activity. purified PvdQ acylase, fluorescence plate reader. inhibition, % at 10 µM. hit rate 0.063% among 340,000. AID 488965; in the data active means inhibition above about 30%, passing the limit was not always enough
PLCgamma1 ctr: inhibits human PLC-gamma1 in PLC-beta3 counter-screen. shares compounds with PLCg1 inh. purified PLC-gamma1, fluorogenic substrate, fluorescence. inhibition, % at 12.3 µM. hit rate 3.1% among 3,300. AID 743258
PLCb3 confirm: human PLC-beta3 inhibition, confirmation; shares compounds with PLCg1 inh; purified PLC-beta3, fluorogenic substrate fluorescence; inhibition, % at 12.3 µM; hit rate 1% among 3,300; in the data active means inhibition above about 11%
Hits are given with their value; i = inactive; nt = not tested or not shown. Hits are enriched below; roughly 2% of the tested compounds scored in any of these assays. Unless noted, no stated cut-off is given here; in the data, active means inhibition above about 9.5%; inactive means the rest.

SMILES	PLCg1 inh	IMP-1 inh	VIM-2 inhibitor	PLCb3 inh	PvdQ acylase	PLCgamma1 ctr	PLCb3 confirm
COC(=O)c1cccc(CC2(C)C(=O)Nc3cc(-c4ccccc4Cl)ccc32)c1 (stereo unspecified)	14.3	nt	nt	i	nt	i	i
CCOC(=O)N1CCN(C(=O)C[C@@H]2C(=O)N3CCCC4=C3[C@@]2(C(=O)OCC)CCC4)CC1	i	nt	nt	i	nt	nt	nt
O=C(O)c1cccc(NC(=S)NC(NC(=O)c2ccccc2[N+](=O)[O-])C(Cl)(Cl)Cl)c1 (stereo unspecified)	i	i	i	i	i	nt	nt
O=C(/C=C/c1ccc(Cl)cc1)NC1CC2CCC1C2 (stereo unspecified)	i	i	i	i	i	nt	nt
Cc1cc(NC(=O)COc2ccccc2C)no1	i	i	i	i	i	nt	nt
O=C(c1ccccc1)N1CCC2CCN(S(=O)(=O)c3ccccc3)CC21 (stereo unspecified)	i	nt	nt	i	nt	nt	nt
O=[N+]([O-])c1ccc2[nH]cc(S(=O)(=O)N3CCN(c4cccc(Cl)c4)CC3)c2c1	10	i	i	i	i	14	i
O=C(CN(Cc1ccc(F)cc1)S(=O)(=O)c1ccc(S(=O)(=O)N2CCOCC2)cc1)Nc1ccccc1	i	i	i	11	i	i	i
O=C(Nc1cccc(F)c1)c1ccc(S(=O)(=O)N2CCOCC2)cc1	10	i	i	i	i	i	i
Cc1cc(Br)cc2c(C(=O)NCC3CCCO3)cc(-c3cccs3)nc12 (stereo unspecified)	12	i	i	i	i	i	i
Cc1ccc(-c2cc(C(=O)NN=Cc3cccc4ccccc34)[nH]n2)cc1C	i	nt	nt	i	nt	nt	nt
CCC[C@H](CN[C@@H](CNC)[C@H](C)O)NCCc1ccc(OC)cc1	i	i	i	i	i	nt	nt
O=C(C[C@H]1C/C=C\CC[C@@H](Cc2ccc(F)cc2)C(=O)O[C@@H](c2ccccc2)CNC1=O)N[C@H](CO)Cc1ccccc1	11	nt	nt	i	i	i	i
CC(=O)c1ccc(OC(C)C)c(CSC(=N)N)c1	12	i	i	12	i	i	i
CC(=O)OC[C@H]1O[C@@H](n2ccc(=O)[nH]c2=S)C(OC(C)=O)C1OC(C)=O (stereo partly specified)	9.8	i	i	i	i	i	i
CCCn1c(-c2ccncc2)n[nH]c1=S	i	i	i	i	i	nt	nt
CN1CCN(c2nc3c(c(=O)[nH]c(=O)n3C)n2CCOc2ccccc2)CC1	i	i	i	i	i	nt	nt
Cc1cc(C)n2nc(C)c(Br)c2n1	i	i	i	i	i	nt	nt
COC(=O)[C@]12C[C@H](CC(=O)NCc3cccc4ccccc34)C(=O)N(CCC3=CCCCC3)C1=C[C@H](C1CCCC1)O[C@@H]2C	i	nt	nt	i	nt	nt	nt
COc1ccc(NS(=O)(=O)c2ccc(SC)cc2)cc1	12.4	i	i	i	i	i	i
COc1ccccc1NC(=O)c1ccccc1S(=O)(=O)c1ccc([N+](=O)[O-])cc1	9.8	i	i	i	i	i	i
CC1(C)CC2CN(Cc3ccccc3)S(=O)(=O)N2C1 (stereo unspecified)	i	nt	nt	i	nt	nt	nt
CN(C)S(=O)(=O)c1cccc(NC(=S)NC2CCCCC2)c1	i	i	i	i	i	nt	nt
CSCCNC(=O)Nc1c(-c2c(Cl)cccc2Cl)noc1C	12	i	i	i	i	i	i
Cc1ccc(SCc2ccc(C(=O)Nc3cc([N+](=O)[O-])ccc3C)cc2)cc1	11.6	i	i	i	i	i	i
SMILES	PLCg1 inh	IMP-1 inh	VIM-2 inhibitor	PLCb3 inh	PvdQ acylase	PLCgamma1 ctr	PLCb3 confirm
Cc1ccccc1NC(=O)Cc1nc(COC(=O)c2cc([N+](=O)[O-])ccc2NCCO)cs1	10	nt	nt	i	i	i	i
COC(=O)c1ccc(Cl)c(NC(=O)CN(c2ccc(OC)c(OC)c2)S(C)(=O)=O)c1	i	i	i	i	i	nt	nt
CCCCCOc1ccc(/C=N/NC(=O)CSc2nnc(-c3ccc(OC)cc3)n2-c2ccc(C)cc2)cc1	i	nt	nt	i	nt	nt	nt
COCCNC(=O)c1nn2c(C(F)(F)F)cc(-c3ccccc3)nc2c1Cl	i	i	i	i	i	nt	nt
O=C(NCCc1ccc(Cl)cc1)c1ccc2c(c1)ncn2C1CCCCC1	i	nt	nt	i	nt	nt	nt
Cc1ccc(CNC(=O)CCn2nc(-c3ccc(Cl)cc3)ccc2=O)cc1	i	i	i	i	i	nt	nt
O=C(/C=C/c1ccc([N+](=O)[O-])cc1)NC1CC2CCC1C2 (stereo unspecified)	14.0	i	i	i	i	i	i
C=CC[C@H]1c2ccccc2[C@H]2N3N=Cc4ccccc4[C@H]3[C@H](CCCC)C(=O)N2N1C(=O)NCc1ccccc1	i	nt	nt	i	nt	nt	nt
COc1cc(C=NN=c2sc3ccccc3n2C)ccc1OCCO	i	nt	nt	i	nt	nt	nt
O=C(Nc1ccccc1N1CCCCC1)c1ccc(-c2cccc(Cl)c2)o1	13	i	i	i	i	i	i
COc1ccc(/C=N\NC(=O)Cc2cccs2)c(OC)c1OC	i	nt	nt	i	nt	nt	nt
CCOC(=O)c1c(C2COc3ccccc3O2)csc1NC(=O)c1ccccc1 (stereo unspecified)	12	i	i	i	i	i	i
Cc1ccc(Nc2nc(Nc3ccc(C)cc3)nc(SC3=NCCS3)n2)cc1	15.5	i	i	i	i	i	i
COc1ccc(CNC(=O)CCn2c(C)csc2=O)cc1	11.5	nt	nt	i	i	i	i
Cc1ccc(-n2nc3c(=O)n(CCCC(=O)NCc4ccccc4C)nc(C)c3c2C)cc1	14	i	i	i	i	i	i
CCOc1ccccc1NC(=O)c1cccc(NC2=NC3CS(=O)(=O)CC3S2)c1 (stereo unspecified)	13	i	i	i	i	i	i
O=C(NN=Cc1ccc(O)cc1)c1cc(-c2ccc(Cl)cc2)n[nH]1	i	nt	nt	i	nt	nt	nt
CNC(=O)NC1CCCc2ccccc21 (stereo unspecified)	10.9	i	i	i	i	i	i
O=C(NC(=S)Nc1ccc(Cc2ccncc2)cc1)c1ccccc1F	15	i	i	i	i	i	i
CCOC(=O)C(NC(=O)CC)(Nc1ccccc1)C(F)(F)F (stereo unspecified)	13.6	i	i	11.3	i	i	i
CCOc1ccc(-n2c(SCC(=O)Nc3ccc(S(=O)(=O)Nc4nccs4)cc3)nnc2-c2ccc(C(C)(C)C)cc2)cc1	i	nt	nt	i	nt	nt	nt
O=C1CCCN2N=C(SCC(=O)N3N=C(c4ccc(Br)cc4)CC3c3ccc(F)cc3)SC2=N1 (stereo unspecified)	14.5	i	i	i	i	i	i
Cc1c(O)ccc2c(CN3CCN(Cc4ccccc4)CC3)cc(=O)oc12	i	i	i	i	i	nt	nt
CC(Oc1cc2oc(=O)c3c(c2cc1Cl)CCC3)C(=O)NCC1CCC(C(=O)O)CC1 (stereo unspecified)	i	i	i	i	i	nt	nt
O=C(OC12CCCN(C1)/C(=C/c1ccccc1)C2)c1ccccc1 (stereo unspecified)	i	nt	nt	i	nt	nt	nt
CC(=O)Nc1ccc(S(=O)(=O)NC2CC(=O)N(c3ccc(C)c(C)c3)C2)cc1 (stereo unspecified)	12.4	nt	nt	i	i	i	i
CCOc1ccc(-c2cc(C(=O)NC3CCCCC3)[nH]n2)c(C)c1	i	nt	nt	12.3	nt	i	i
Cc1ccccc1NC(=O)Cc1nc(COC(=O)c2ccc([N+](=O)[O-])cc2)cs1	i	nt	nt	i	i	nt	nt
